Measured values from different studies.
Lines come from different studies, so protocols differ.
FLT3: Receptor-type tyrosine-protein kinase FLT3 (FLT3, Homo sapiens, UniProt P36888)
FLT3 D835Y: Receptor-type tyrosine-protein kinase FLT3 (FLT3, Homo sapiens, UniProt P36888, D835Y)
FLT3 N841I: Receptor-type tyrosine-protein kinase FLT3 (FLT3, Homo sapiens, UniProt P36888, N841I)

SMILES | target | read-out | mode | technique | concentration | quantity | value
O=C1C=C(Nc2ccc(OCc3cn(Cc4ccccc4)nn3)cc2)C(=O)c2ccccc21 | FLT3 | enzyme activity | inhibitor | radiometric | 10 µM | inhibition | 46%
CC#CC(=O)N1CCC[C@H]1c1nc(-c2ccc(C(=O)Nc3ccccn3)cc2)c2c(N)nccn12 | Receptor-type tyrosine-protein kinase FLT3 (FLT3, Homo sapiens, UniProt P36888, D835V) | enzyme activity | inhibitor | – | 1 µM | inhibition | 1%
CCCCC(=O)Nc1ccc(-c2ccc3ncn(CCC)c(=O)c3c2)cn1 | FLT3 D835Y | binding | – | competition with immobilised ligand | 0.5 µM | remaining binding | 96%
Cc1n[nH]c2ccc3nc(-c4ccc(C(=O)NCCN(C)C)cc4F)c4c(c3c12)CCCC4 | FLT3 D835Y | enzyme activity | inhibitor | radiometric | 0.5 µM | remaining activity | 2%
CN(C)C(=O)c1cc2cnc(Nc3ccc(-c4ccc5c(=O)cc(N6CCOCC6)oc5c4)cc3)nc2n1C1CCCC1 | FLT3 | binding | – | competition with immobilised ligand | 1 µM | remaining binding | 3.9%
N#Cc1ccc(NC(=O)Nc2ccccc2)cc1 | FLT3 | cell-free assay | – | competition with immobilised ligand | 25 µM | remaining binding | 100%
C[C@H]1CC[C@H](n2c3cnccc3c3cnc(Nc4ccc5c(n4)CCN(C(=O)CO)C5)nc32)CC1 | FLT3 N841I | cell-free assay | – | – | 1 µM | remaining signal | 0%
C1=C/COCc2cc(ccc2OCCN2CCCC2)Nc2nccc(n2)-c2cccc(c2)COC/1 | FLT3 N841I | binding | – | – | 0.1 µM | remaining binding | 4.3%
C#Cc1cc(-c2cc(Nc3nc(N[C@@H](C)c4ccc(F)cn4)ncc3Cl)n[nH]2)ccc1C=O | FLT3 | enzyme activity | inhibitor | – | 0.2 µM | inhibition | 98.8%
COc1ccc2oc(-c3ccc4nc(N)oc4c3)c/c(=N\c3ccccc3NC(=O)CCN)c2c1 | FLT3 D835Y | cell-free assay | – | – | 1 µM | remaining signal | 92%
CN1CCN(C(=O)c2ccc(NC(=O)Nc3ccc(N(C)c4ccnc(Nc5ccc(CS(C)(=O)=O)cc5)n4)cc3)cc2)CC1 | FLT3 D835Y | binding | – | – | 1 µM | remaining binding | 5.3%
C=CC(=O)N1CCC([C@@H]2CCNc3c(C(N)=O)c(-c4ccc(Oc5ccccc5)cc4)nn32)CC1 | Receptor-type tyrosine-protein kinase FLT3 (FLT3, Homo sapiens, UniProt P36888, ITD) | enzyme activity | inhibitor | – | 1 µM | inhibition | 5%
Cc1ccc(NC(=O)c2ccnc(C(F)(F)F)c2)cc1-c1cc(OCCO)nc(N2CCOCC2)c1 | Receptor-type tyrosine-protein kinase FLT3 (FLT3, Homo sapiens, UniProt P36888, R834Q) | binding | – | – | 1 µM | remaining binding | 100%
CNS(=O)(=O)c1ccc(Nc2ncc(C(F)(F)F)c(N3CCC[C@](C)(O)C3)n2)c(C)c1 | FLT3 N841I | binding | – | competition with immobilised ligand | 1 µM | remaining binding | 70%
COc1ccc2[nH]c3c4[nH]c5ccc(OC)cc5c4c4c(c3c2c1)C(=O)NC4=O | FLT3 D835Y | binding | – | – | 1 µM | remaining binding | 16%
Cc1cc(S(=O)(=O)N[C@H]2CC[C@H](CN3CCN(c4ccc(C5CCC(=O)NC5=O)cc4F)CC3)CC2)ccc1Nc1ncc(C(F)(F)F)c(N2CCC[C@](C)(O)C2)n1 (stereo partly shown) | FLT3 N841I | binding | – | competition with immobilised ligand | 1 µM | remaining binding | 47%
